ChEMBL document CHEMBL5356993, “Novel pyrazolo[3,4-d]pyrimidine derivatives: design, synthesis, anticancer evaluation, VEGFR-2 inhibition, and antiangiogenic activity” (RSC Med Chem, 2023)

Test system: NCI-H460
Test: Antiproliferative activity against human NCI-H460 cells assessed as cell growth inhibition at 10 uM incubated for 48 hrs by SRB assay relative to control
Format: functional
Details: read-out: GI
In the case of `Cc1nc2c(cnn2-c2ccccc2)c(=O)n1-c1ccc(NC(=O)c2ccc(Cl)cc2)cc1`, the inhibition of growth at 10 µM is reported as 28.8%.

Test system: NCI-H522
Test: Antiproliferative activity against human NCI-H522 cells assessed as cell growth inhibition at 10 uM incubated for 48 hrs by SRB assay relative to control
Format: functional
Details: read-out: GI
Outline: (§1)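 Cells plated in 96-well plates at […] cells/well and preincubated 24 h at 37 °C, 5% CO2. Time-zero plates were TCA-fixed. Compound was diluted in medium with 50 µg/mL gentamicin and cells exposed for 48 h. Adherent cells fixed with 10% final TCA; suspension cells with 16% final TCA. Plates stained with 0.4% SRB in 1% acetic acid, dye solubilized in 10 mM Trizma, absorbance read at 515 nm. Percent growth calculated against time-zero and control.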
For `Cc1nc2c(cnn2-c2ccccc2)c(=O)n1-c1ccc(NC(=O)c2ccc(Cl)cc2)cc1`, the inhibition of growth at 10 µM was 32.3%.

Test system: HCC 2998
Test: Antiproliferative activity against human HCC 2998 cells assessed as cell growth inhibition at 10 uM incubated for 48 hrs by SRB assay relative to control
Format: functional
Details: read-out: GI
Work on `Cc1nc2c(cnn2-c2ccccc2)c(=O)n1-c1ccc(NC(=O)c2ccc(Cl)cc2)cc1` yielded an inhibition of growth at 10 µM of 15.8%.

Test system: HCT-116
Test: Antiproliferative activity against human HCT-116 cells assessed as cell growth inhibition at 10 uM incubated for 48 hrs by SRB assay relative to control
Format: functional
Details: read-out: GI
For `Cc1nc2c(cnn2-c2ccccc2)c(=O)n1-c1ccc(NC(=O)c2ccc(Cl)cc2)cc1`, the inhibition of growth at 10 µM was 44.5%.

Test system: HCT-15
Test: Antiproliferative activity against human HCT-15 cells assessed as cell growth inhibition at 10 uM incubated for 48 hrs by SRB assay relative to control
Format: functional
Details: read-out: GI
For `Cc1nc2c(cnn2-c2ccccc2)c(=O)n1-c1ccc(NC(=O)c2ccc(Cl)cc2)cc1`, the inhibition of growth at 10 µM was 23.2%.

Test system: SW-620
Test: Antiproliferative activity against human SW620 cells assessed as cell growth inhibition at 10 uM incubated for 48 hrs by SRB assay relative to control
Format: functional
Details: read-out: GI
Outline: (§2)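 Cells pre-incubated 24 h at 37°C, 5% CO2, then exposed to compound (DMSO stock diluted in medium with 50 µg/mL gentamicin) for 48 h. Adherent cells fixed with cold TCA (final 10%, 60 min, 4°C); suspension cells fixed with 16% TCA final. Stained with 0.4% SRB in 1% acetic acid for 10 min, dye solubilized in 10 mM Trizma base, absorbance read at 515 nm. Growth calculated against time-zero and untreated control plates.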
Compound `Cc1nc2c(cnn2-c2ccccc2)c(=O)n1-c1ccc(NC(=O)c2ccc(Cl)cc2)cc1` has an inhibition of growth at 10 µM of 17.3%.

Test system: SF-539
Test: Antiproliferative activity against human SF-539 cells assessed as cell growth inhibition at 10 uM incubated for 48 hrs by SRB assay relative to control
Format: functional
Details: read-out: GI
Outline: as §1
In the case of `Cc1nc2c(cnn2-c2ccccc2)c(=O)n1-c1ccc(NC(=O)c2ccc(Cl)cc2)cc1`, the inhibition of growth at 10 µM is reported as under 15%.

Test system: LOX IMVI
Test: Antiproliferative activity against human LOX IMVI cells assessed as cell growth inhibition at 10 uM incubated for 48 hrs by SRB assay relative to control
Format: functional
Details: read-out: GI
`Cc1nc2c(cnn2-c2ccccc2)c(=O)n1-c1ccc(NC(=O)c2ccc(Cl)cc2)cc1` showed an inhibition of growth at 10 µM of 33.4%.

Test system: M14
Test: Antiproliferative activity against human M14 cells assessed as cell growth inhibition at 10 uM incubated for 48 hrs by SRB assay relative to control
Format: functional
Details: read-out: GI
Outline: as §1
`Cc1nc2c(cnn2-c2ccccc2)c(=O)n1-c1ccc(NC(=O)c2ccc(Cl)cc2)cc1` gave an inhibition of growth at 10 µM of 24.6%.

Test system: MDA-MB-435
Test: Antiproliferative activity against human MDA-MB-435 cells assessed as cell growth inhibition at 10 uM incubated for 48 hrs by SRB assay relative to control
Format: functional
Details: read-out: GI
In the case of `Cc1nc2c(cnn2-c2ccccc2)c(=O)n1-c1ccc(NC(=O)c2ccc(Cl)cc2)cc1`, the inhibition of growth at 10 µM is reported as 30.2%.

Test system: SK-MEL-5
Test: Antiproliferative activity against human SK-MEL-5 cells assessed as cell growth inhibition at 10 uM incubated for 48 hrs by SRB assay relative to control
Format: functional
Details: read-out: GI
Outline: as §1
For `Cc1nc2c(cnn2-c2ccccc2)c(=O)n1-c1ccc(NC(=O)c2ccc(Cl)cc2)cc1`, the inhibition of growth at 10 µM was 80.3%.

Test system: UACC-62
Test: Antiproliferative activity against human UACC-62 cells assessed as cell growth inhibition at 10 uM incubated for 48 hrs by SRB assay relative to control
Format: functional
Details: read-out: GI
Outline: as §2
Compound `Cc1nc2c(cnn2-c2ccccc2)c(=O)n1-c1ccc(NC(=O)c2ccc(Cl)cc2)cc1` has an inhibition of growth at 10 µM of 32.2%.

Test system: OVCAR-4
Test: Antiproliferative activity against human OVCAR-4 cells assessed as cell growth inhibition at 10 uM incubated for 48 hrs by SRB assay relative to control
Format: functional
Details: read-out: GI
`Cc1nc2c(cnn2-c2ccccc2)c(=O)n1-c1ccc(NC(=O)c2ccc(Cl)cc2)cc1` showed an inhibition of growth at 10 µM of 53.9%.

Test system: 786-0
Test: Antiproliferative activity against human 786-0 cells assessed as cell growth inhibition at 10 uM incubated for 48 hrs by SRB assay relative to control
Format: functional
Details: read-out: GI
Compound `Cc1nc2c(cnn2-c2ccccc2)c(=O)n1-c1ccc(NC(=O)c2ccc(Cl)cc2)cc1` has an inhibition of growth at 10 µM of 20.3%.

Test system: A498
Test: Antiproliferative activity against human A498 cells assessed as cell growth inhibition at 10 uM incubated for 48 hrs by SRB assay relative to control
Format: functional
Details: read-out: GI
Outline: as §1
For `Cc1nc2c(cnn2-c2ccccc2)c(=O)n1-c1ccc(NC(=O)c2ccc(Cl)cc2)cc1`, the inhibition of growth at 10 µM was under 15%.

Test system: TK-10
Test: Antiproliferative activity against human TK-10 cells assessed as cell growth inhibition at 10 uM incubated for 48 hrs by SRB assay relative to control
Format: functional
Details: read-out: GI
Outline: as §2
In the case of `Cc1nc2c(cnn2-c2ccccc2)c(=O)n1-c1ccc(NC(=O)c2ccc(Cl)cc2)cc1`, the inhibition of growth at 10 µM is reported as 19.9%.

Test system: T47D
Test: Antiproliferative activity against human T47D cells assessed as cell growth inhibition at 10 uM incubated for 48 hrs by SRB assay relative to control
Format: functional
Details: read-out: GI
Outline: as §2
In the case of `Cc1nc2c(cnn2-c2ccccc2)c(=O)n1-c1ccc(NC(=O)c2ccc(Cl)cc2)cc1`, the inhibition of growth at 10 µM is reported as 72.5%.

Test system: NCI-H23
Test: Antiproliferative activity against human NCI-H23 cells assessed as cell growth inhibition at 10 uM incubated for 48 hrs by SRB assay relative to control
Format: functional
Details: read-out: GI
`Cc1nc2c(cnn2-c2ccccc2)c(=O)n1-c1ccc(NC(=O)c2ccc(Cl)cc2)cc1` gave an inhibition of growth at 10 µM of 47.2%.

Test system: HOP-62
Test: Antiproliferative activity against human HOP-62 cells assessed as cell growth inhibition at 10 uM incubated for 48 hrs by SRB assay relative to control
Format: functional
Details: read-out: GI
Compound `Cc1nc2c(cnn2-c2ccccc2)c(=O)n1-c1ccc(NC(=O)c2ccc(Cl)cc2)cc1` has an inhibition of growth at 10 µM of 41.1%.

Test system: EKVX
Test: Antiproliferative activity against human EKVX cells assessed as cell growth inhibition at 10 uM incubated for 48 hrs by SRB assay relative to control
Format: functional
Details: read-out: GI
In the case of `Cc1nc2c(cnn2-c2ccccc2)c(=O)n1-c1ccc(NC(=O)c2ccc(Cl)cc2)cc1`, the inhibition of growth at 10 µM is reported as 68.5%.

Test system: K562
Test: Antiproliferative activity against human K562 cells assessed as cell growth inhibition at 10 uM incubated for 48 hrs by SRB assay relative to control
Format: functional
Details: read-out: GI
`Cc1nc2c(cnn2-c2ccccc2)c(=O)n1-c1ccc(NC(=O)c2ccc(Cl)cc2)cc1` gave an inhibition of growth at 10 µM of 61.3%.

Test system: HL-60(TB)
Test: Antiproliferative activity against human HL-60(TB) cells assessed as cell growth inhibition at 10 uM incubated for 48 hrs by SRB assay relative to control
Format: functional
Details: read-out: GI
Outline: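 Cells were plated at […] cells/well and preincubated 24 h at 37°C, 5% CO2, with time-zero plates TCA-fixed. Compound was diluted from DMSO stock in medium with 50 µg/mL gentamicin, then exposed for 48 h. Settled suspension cells were fixed with 80% TCA (final 16%), stained with 0.4% SRB and solubilized in 10 mM Trizma, A515. Growth was taken relative to Tz and control.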
`Cc1nc2c(cnn2-c2ccccc2)c(=O)n1-c1ccc(NC(=O)c2ccc(Cl)cc2)cc1` showed an inhibition of growth at 10 µM of 48.1%.

Test system: CCRF-CEM
Test: Antiproliferative activity against human CCRF-CEM cells assessed as cell growth inhibition at 10 uM incubated for 48 hrs by SRB assay relative to control
Format: functional
Details: read-out: GI
Outline: as §1
Compound `Cc1nc2c(cnn2-c2ccccc2)c(=O)n1-c1ccc(NC(=O)c2ccc(Cl)cc2)cc1` has an inhibition of growth at 10 µM of 25.3%.

Test system: not listed separately
Test: Cytotoxicity against human MCF-10A cells assessed as cell growth inhibition incubated for 72 hrs by MTT assay
Details: not given
With `Cc1nc2c(cnn2-c2ccccc2)c(=O)n1-c1ccc(NC(=O)c2ccc(Cl)cc2)cc1` the IC50 at 72 h was 34.6 µM.

Test system: MDA-MB-468
Test: Cytotoxicity against human MDA-MB-468 cells assessed as cell growth inhibition incubated for 72 hrs by MTT assay
Format: functional, cell-based
Details: MDA-MB-468, 72 h
`Cc1nc2c(cnn2-c2ccccc2)c(=O)n1-c1ccc(NC(=O)c2ccc(Cl)cc2)cc1` showed an IC50 of 10.7 µM.

Test system: T47D
Test: Cytotoxicity against human T47D cells assessed as cell growth inhibition incubated for 72 hrs by MTT assay
Format: functional, cell-based
Details: not given
Work on `Cc1nc2c(cnn2-c2ccccc2)c(=O)n1-c1ccc(NC(=O)c2ccc(Cl)cc2)cc1` yielded an IC50 of 20.1 µM.

Test system: not listed separately
Test: Selectivity index, ratio of IC50 for human MCF-10A cells to IC50 for human MDA-MB-468 cells
Details: MCF-10A cells versus MDA-MB-468 cells
In the case of `Cc1nc2c(cnn2-c2ccccc2)c(=O)n1-c1ccc(NC(=O)c2ccc(Cl)cc2)cc1`, the selectivity ratio is reported as 3.24.

Test system: not listed separately
Test: Selectivity index, ratio of IC50 for human MCF-10A cells to IC50 for human T47D cells
Details: MCF-10A cells versus T47D cells
`Cc1nc2c(cnn2-c2ccccc2)c(=O)n1-c1ccc(NC(=O)c2ccc(Cl)cc2)cc1` gave a selectivity ratio of 1.72.

Target: Vascular endothelial growth factor receptor 2 (Homo sapiens, UniProt P35968)
Sequence (P35968 whole entry): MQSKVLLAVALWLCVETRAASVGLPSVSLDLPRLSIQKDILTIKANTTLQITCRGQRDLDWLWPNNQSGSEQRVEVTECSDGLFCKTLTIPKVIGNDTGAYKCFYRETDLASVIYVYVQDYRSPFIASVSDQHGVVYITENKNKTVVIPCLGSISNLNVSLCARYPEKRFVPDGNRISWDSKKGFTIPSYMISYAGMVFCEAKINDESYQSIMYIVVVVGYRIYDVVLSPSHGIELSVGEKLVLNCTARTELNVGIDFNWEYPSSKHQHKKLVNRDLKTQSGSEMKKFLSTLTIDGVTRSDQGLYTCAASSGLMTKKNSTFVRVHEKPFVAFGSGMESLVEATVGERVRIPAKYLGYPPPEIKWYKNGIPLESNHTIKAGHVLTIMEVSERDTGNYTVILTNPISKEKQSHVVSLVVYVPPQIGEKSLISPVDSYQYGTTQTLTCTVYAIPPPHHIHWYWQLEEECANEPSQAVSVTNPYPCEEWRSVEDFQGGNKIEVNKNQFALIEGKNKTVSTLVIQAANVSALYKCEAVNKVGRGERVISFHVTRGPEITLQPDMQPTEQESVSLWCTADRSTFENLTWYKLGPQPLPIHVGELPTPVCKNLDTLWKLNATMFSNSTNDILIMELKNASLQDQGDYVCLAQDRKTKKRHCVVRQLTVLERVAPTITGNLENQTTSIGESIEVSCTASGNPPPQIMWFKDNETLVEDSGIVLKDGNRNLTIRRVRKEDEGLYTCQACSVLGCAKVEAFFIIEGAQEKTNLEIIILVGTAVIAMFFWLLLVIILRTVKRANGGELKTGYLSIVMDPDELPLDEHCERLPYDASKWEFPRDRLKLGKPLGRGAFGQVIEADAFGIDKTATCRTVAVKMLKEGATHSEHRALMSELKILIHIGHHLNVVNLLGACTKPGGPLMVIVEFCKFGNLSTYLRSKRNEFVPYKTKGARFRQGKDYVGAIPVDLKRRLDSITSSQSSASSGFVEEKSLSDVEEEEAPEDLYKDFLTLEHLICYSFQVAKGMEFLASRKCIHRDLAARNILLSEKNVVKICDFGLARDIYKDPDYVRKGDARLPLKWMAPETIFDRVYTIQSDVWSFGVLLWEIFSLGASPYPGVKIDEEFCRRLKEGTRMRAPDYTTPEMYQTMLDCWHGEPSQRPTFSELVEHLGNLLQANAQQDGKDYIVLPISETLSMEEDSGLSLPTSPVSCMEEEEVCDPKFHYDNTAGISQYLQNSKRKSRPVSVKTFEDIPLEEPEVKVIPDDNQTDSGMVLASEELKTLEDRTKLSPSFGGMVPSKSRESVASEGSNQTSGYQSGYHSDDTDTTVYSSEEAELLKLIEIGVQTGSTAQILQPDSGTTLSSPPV
Test: Inhibition of VEGFR-2 (unknown origin) incubated for 45 mins by Kinase-Glo Max assay
Details: not given
Work on `Cc1nc2c(cnn2-c2ccccc2)c(=O)n1-c1ccc(NC(=O)c2ccc(Cl)cc2)cc1` yielded an IC50 of 0.2 µM.
